How the values were obtained:
Homo sapiens [1] = species on record: Homo sapiens; test: Selectivity ratio of IC50 for human A549 cells expressing wild-type EGFR/K-Ras mutant to IC50 for human NCI-H1975 cells expressing EGFR L858R/T790M double mutant
HT-29 = test: Cytotoxicity against human HT-29 cells after 72 hrs by MTT assay; format: cell-based; details: HT-29, 72 h
Outline: (§1)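 Cells grown in MEM with 10% FBS; about 4×10^3 cells per well seeded and held 24 h at 37°C in 5% CO₂. Compounds then added and culture continued 72 h. MTT added ([…]) for 4 h at 37°C. Formazan dissolved in DMSO and absorbance read at 492 nm against 630 nm reference. Each compound tested three times per line; IC50 is the mean of at least three determinations.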

NCI-H1975 = test: Cytotoxicity against human NCI-H1975 cells expressing EGFR L858R/T790M double mutant after 72 hrs by MTT assay; format: functional, cell-based; details: NCI-H1975, 72 h; outline: as §1
A549 = test: Cytotoxicity against human A549 cells expressing wild-type EGFR/K-ras mutant after 72 hrs by MTT assay; format: cell-based; details: A549, 72 h; outline: as §1
[2] = target: Epidermal growth factor receptor (Homo sapiens, UniProt P00533, L858R/T790M); test: Inhibition of recombinant human GST-tagged EGFR L858R/T790M double mutant cytoplasmic domain (668 to 1210 residues) expressed in baculovirus expression system using FAM-labelled peptide as substrate pretreated for 10 mins followed by substrate addition measured after 1 hr by mobility shift assay
Epidermal growth factor receptor (Homo sapiens, UniProt P00533, L858R/T790M), sequence (P00533 25-1210 T790M/L858R limits assumed): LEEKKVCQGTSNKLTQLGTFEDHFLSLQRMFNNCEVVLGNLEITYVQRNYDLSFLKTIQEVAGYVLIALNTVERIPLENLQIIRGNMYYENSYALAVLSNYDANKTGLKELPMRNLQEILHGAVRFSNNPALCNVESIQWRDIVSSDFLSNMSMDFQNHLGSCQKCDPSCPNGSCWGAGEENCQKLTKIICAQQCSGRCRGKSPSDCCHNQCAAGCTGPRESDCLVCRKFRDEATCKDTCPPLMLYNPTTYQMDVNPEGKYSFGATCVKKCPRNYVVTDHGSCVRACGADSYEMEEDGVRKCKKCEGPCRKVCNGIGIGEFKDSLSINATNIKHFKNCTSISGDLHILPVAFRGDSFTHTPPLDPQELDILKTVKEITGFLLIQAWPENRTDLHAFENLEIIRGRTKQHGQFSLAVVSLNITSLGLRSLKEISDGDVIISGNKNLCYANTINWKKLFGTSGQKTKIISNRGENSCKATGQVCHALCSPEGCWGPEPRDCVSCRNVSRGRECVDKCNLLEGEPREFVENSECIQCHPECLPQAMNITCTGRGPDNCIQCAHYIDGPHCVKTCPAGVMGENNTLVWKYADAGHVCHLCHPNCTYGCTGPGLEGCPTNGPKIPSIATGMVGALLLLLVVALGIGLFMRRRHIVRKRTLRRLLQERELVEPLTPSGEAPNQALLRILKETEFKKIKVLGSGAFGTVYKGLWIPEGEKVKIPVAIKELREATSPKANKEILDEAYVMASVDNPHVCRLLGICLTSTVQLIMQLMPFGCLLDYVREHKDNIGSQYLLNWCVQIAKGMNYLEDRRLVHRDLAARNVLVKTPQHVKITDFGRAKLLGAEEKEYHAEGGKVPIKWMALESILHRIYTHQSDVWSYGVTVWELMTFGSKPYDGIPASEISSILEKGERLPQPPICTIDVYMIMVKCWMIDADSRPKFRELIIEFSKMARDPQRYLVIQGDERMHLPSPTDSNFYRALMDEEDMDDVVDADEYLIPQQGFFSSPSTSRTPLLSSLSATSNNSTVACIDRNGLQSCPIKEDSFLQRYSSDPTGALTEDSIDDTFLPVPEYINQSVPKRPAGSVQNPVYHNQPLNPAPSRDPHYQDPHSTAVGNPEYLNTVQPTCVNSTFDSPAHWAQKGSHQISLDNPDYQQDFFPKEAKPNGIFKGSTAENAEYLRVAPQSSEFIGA

Homo sapiens [3] = species on record: Homo sapiens; test: Selectivity ratio of IC50 for recombinant human GST-tagged EGFR cytoplasmic domain (668 to 1210 residues) expressed in baculovirus expression system to IC50 for recombinant human GST-tagged EGFR L858R/T790M double mutant cytoplasmic domain (668 to 1210 residues) expressed in baculovirus expression system
Outline: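 Caliper mobility-shift kinase assay in 50 mM HEPES pH 7.5, 0.0015% Brij35, 2 mM DTT. Five-point DMSO dilution series, in duplicate. Enzyme (EGFR form as appropriate) was preincubated with compound for 10 min at room temperature. FAM-labeled peptide plus ATP was added, then 1 h at 28°C. Stopped with EDTA buffer. Percent inhibition came from substrate conversion; ratio taken as WT IC50 over L858R/T790M IC50.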

[4] = target: Epidermal growth factor receptor (Homo sapiens, UniProt P00533); test: Inhibition of recombinant human GST-tagged EGFR cytoplasmic domain (668 to 1210 residues) expressed in baculovirus expression system using FAM-labelled peptide as substrate pretreated for 10 mins followed by substrate addition measured after 1 hr by mobility shift assay
Epidermal growth factor receptor (Homo sapiens, UniProt P00533), sequence (P00533 whole entry, the tested form may be a part): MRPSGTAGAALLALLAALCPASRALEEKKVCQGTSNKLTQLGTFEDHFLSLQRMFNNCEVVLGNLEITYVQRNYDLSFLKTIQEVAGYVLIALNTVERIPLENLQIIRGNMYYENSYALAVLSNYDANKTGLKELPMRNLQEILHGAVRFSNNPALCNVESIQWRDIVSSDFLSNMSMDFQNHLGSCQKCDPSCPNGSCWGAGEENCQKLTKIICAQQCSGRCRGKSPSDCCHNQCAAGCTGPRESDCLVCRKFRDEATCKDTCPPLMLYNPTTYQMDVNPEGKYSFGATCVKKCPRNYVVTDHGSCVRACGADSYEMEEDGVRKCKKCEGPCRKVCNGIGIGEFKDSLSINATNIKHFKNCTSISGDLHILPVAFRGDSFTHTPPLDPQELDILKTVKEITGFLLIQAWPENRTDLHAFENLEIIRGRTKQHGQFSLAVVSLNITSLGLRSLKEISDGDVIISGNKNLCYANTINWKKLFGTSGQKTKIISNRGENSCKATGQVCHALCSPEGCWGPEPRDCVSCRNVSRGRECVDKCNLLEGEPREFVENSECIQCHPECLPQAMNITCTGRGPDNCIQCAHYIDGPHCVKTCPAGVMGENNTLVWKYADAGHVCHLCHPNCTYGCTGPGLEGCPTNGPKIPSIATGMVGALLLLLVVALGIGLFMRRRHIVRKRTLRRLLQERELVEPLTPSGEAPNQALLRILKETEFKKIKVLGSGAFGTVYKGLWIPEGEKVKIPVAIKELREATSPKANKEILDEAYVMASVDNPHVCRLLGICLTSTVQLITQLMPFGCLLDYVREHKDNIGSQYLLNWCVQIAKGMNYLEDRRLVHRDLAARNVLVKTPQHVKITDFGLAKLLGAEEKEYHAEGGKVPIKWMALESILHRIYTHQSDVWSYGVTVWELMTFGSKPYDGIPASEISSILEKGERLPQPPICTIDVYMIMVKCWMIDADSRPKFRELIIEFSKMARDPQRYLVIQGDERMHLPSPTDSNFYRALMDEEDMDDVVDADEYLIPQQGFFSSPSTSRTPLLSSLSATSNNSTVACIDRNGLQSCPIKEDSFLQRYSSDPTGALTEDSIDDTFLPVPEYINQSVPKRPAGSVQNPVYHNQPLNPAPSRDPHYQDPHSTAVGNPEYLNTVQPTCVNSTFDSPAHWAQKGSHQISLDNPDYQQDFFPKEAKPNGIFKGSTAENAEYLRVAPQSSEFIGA

[5] = target: Epidermal growth factor receptor (Homo sapiens, UniProt P00533, T790M); test: Inhibition of recombinant human GST-tagged EGFR T790M mutant cytoplasmic domain (668 to 1210 residues) expressed in baculovirus expression system using FAM-labelled peptide as substrate pretreated for 10 mins followed by substrate addition measured after 1 hr by mobility shift assay

Ratio IC50 (Homo sapiens [1])	Compound	IC50 (HT-29)	IC50 (NCI-H1975)	IC50 (A549)	IC50 ([2]; read-out: IC50)	Ratio IC50 (Homo sapiens [3])	IC50 [4]	IC50 [5]	IC50 ([2]; read-out: pIC50 (converted))
< 1	C=CC(=O)Nc1cc(Nc2ncc3[nH]c(=O)n(-c4ccc(C(C)C)cc4)c3n2)c(OC)cc1N1CCOCC1	1.54 µM	4.04 µM	1.17 µM	–	–	–	–	–
< 1	C=CC(=O)Nc1cc(Nc2ncc3ncn(-c4ccc(I)cc4)c3n2)c(OC)cc1N1CCOCC1	35.1 µM	29.8 µM	1.52 µM	–	–	–	–	–
5	C=CC(=O)Nc1cc(Nc2ncc3ncn(-c4ccc(C(C)C)cc4)c3n2)c(OC)cc1N1CCN(C)CC1	7.69 µM	1.93 µM	9.25 µM	–	–	–	–	–
4	C=CC(=O)Nc1cc(Nc2ncc3[nH]c(=O)n(-c4ccc(I)cc4)c3n2)c(OC)cc1N1CCOCC1	19.6 µM	4.31 µM	18.5 µM	–	–	–	–	–
8	C=CC(=O)Nc1cc(Nc2ncc3ncn(-c4ccc(Br)cc4)c3n2)c(OC)cc1N(C)CCN(C)C	1.46 µM	0.14 µM	1.15 µM	–	–	–	–	–
< 1	C=CC(=O)Nc1cc(Nc2ncc3ncn(-c4ccccc4F)c3n2)c(OC)cc1N(C)CCN(C)C	9.75 µM	6.72 µM	5.82 µM	–	–	–	–	–
9	C=CC(=O)Nc1cc(Nc2ncc3ncn(C4CCCC4)c3n2)c(OC)cc1N(C)CCN(C)C	20.9 µM	0.33 µM	2.9 µM	–	–	–	–	–
< 1	C=CC(=O)Nc1cc(Nc2ncc3ncn(-c4ccc(C(C)C)cc4)c3n2)c(OC)cc1N1CCOCC1	23 µM	5.1 µM	4.23 µM	–	–	–	–	–
7	C=CC(=O)Nc1cc(Nc2ncc3ncn(-c4ccc(Cl)cc4Cl)c3n2)c(OC)cc1N(C)CCN(C)C	20.6 µM	1.61 µM	11.2 µM	–	–	–	–	–
16	C=CC(=O)Nc1cc(Nc2ncc3ncn(-c4ccc(CC)cc4)c3n2)c(OC)cc1N(C)CCN(C)C	8.18 µM	0.13 µM	1.97 µM	–	–	–	–	–
1	C=CC(=O)Nc1cc(Nc2ncc3[nH]c(=O)n(-c4ccc(C(C)C)cc4)c3n2)c(OC)cc1N1CCN(C)CC1	14.3 µM	2.14 µM	2.05 µM	–	–	–	–	–
3	C=CC(=O)Nc1cc(Nc2ncc3nc(Nc4ccccc4)n(C4CCCC4)c3n2)c(OC)cc1N(C)CCN(C)C	11.4 µM	0.23 µM	0.78 µM	–	–	–	–	–
42	C=CC(=O)Nc1cc(Nc2ncc3ncn(-c4ccc(OC)cc4)c3n2)c(OC)cc1N(C)CCN(C)C	1.74 µM	0.16 µM	3.33 µM	–	–	–	–	–
< 1	C=CC(=O)Nc1cc(Nc2ncc3ncn(-c4ccc(I)cc4)c3n2)c(OC)cc1N1CCN(C)CC1	20.7 µM	7.32 µM	6.31 µM	–	–	–	–	–
1	C=CC(=O)Nc1cc(Nc2ncc3ncn(-c4ccccc4Br)c3n2)c(OC)cc1N(C)CCN(C)C	16.2 µM	1.8 µM	2.09 µM	–	–	–	–	–
3	C=CC(=O)Nc1cc(Nc2ncc3ncn(-c4ccc(C)cc4)c3n2)c(OC)cc1N(C)CCN(C)C	9.23 µM	0.14 µM	0.36 µM	–	–	–	–	–

Second part, the molecule before the results:

Compound	Ratio IC50 (Homo sapiens [1])	IC50 (HT-29)	IC50 (NCI-H1975)	IC50 (A549)	IC50 ([2]; read-out: IC50)	Ratio IC50 (Homo sapiens [3])	IC50 [4]	IC50 [5]	IC50 ([2]; read-out: pIC50 (converted))
C=CC(=O)Nc1cc(Nc2ncc3[nH]c(=O)n(-c4ccc(I)cc4)c3n2)c(OC)cc1N1CCN(C)CC1	< 1	39.3 µM	10.4 µM	0.49 µM	–	–	–	–	–
C=CC(=O)Nc1cc(Nc2ncc3nc(Nc4ccccc4)n(C(C)C)c3n2)c(OC)cc1N(C)CCN(C)C	31	4.72 µM	0.046 µM	1.42 µM	0.0051 µM	8	0.041 µM	–	–
C=CC(=O)Nc1cc(Nc2nccc(-c3cn(C)c4ccccc34)n2)c(OC)cc1N(C)CCN(C)C [OSIMERTINIB]	–	0.65 µM	[…]	0.87 µM	–	–	–	–	–
C=CC(=O)Nc1cc(Nc2ncc3ncn(-c4ccc(I)cc4)c3n2)c(OC)cc1N(C)CCN(C)C	115	9.52 µM	0.076 µM	8.71 µM	0.0035 µM	4.9	0.017 µM	0.0047 µM	–
C=CC(=O)Nc1cc(Nc2ncc3ncn(-c4ccccc4)c3n2)c(OC)cc1N(C)CCN(C)C	58	8.08 µM	0.11 µM	0.58 µM	–	–	–	–	–
C=CC(=O)Nc1cc(Nc2ncc3ncn(-c4ccc(Cl)cc4)c3n2)c(OC)cc1N(C)CCN(C)C	30	7.69 µM	0.085 µM	1.86 µM	0.0039 µM	7	0.0156 µM	0.0064 µM	–
C=CC(=O)Nc1cc(Nc2ncc3ncn(-c4ccccc4Cl)c3n2)c(OC)cc1N(C)CCN(C)C	7	11.3 µM	1.71 µM	12.6 µM	–	–	–	–	–
C=CC(=O)Nc1cc(Nc2ncc3ncn(-c4ccc(F)c(Cl)c4)c3n2)c(OC)cc1N(C)CCN(C)C	35	1.61 µM	0.1 µM	5.19 µM	–	–	–	–	–
C=CC(=O)Nc1cc(Nc2ncc3[nH]c(=O)n(-c4ccc(I)cc4)c3n2)c(OC)cc1N(C)CCN(C)C	15	4.82 µM	0.83 µM	1.23 µM	–	–	–	–	–
C=CC(=O)Nc1cc(Nc2ncc3ncn(-c4ccc(F)c(Br)c4)c3n2)c(OC)cc1N(C)CCN(C)C	86	3.64 µM	0.035 µM	3.02 µM	0.0023 µM	4.3	0.01 µM	–	–
C=CC(=O)Nc1cc(Nc2ncc3nc(Nc4ccccc4)n(C)c3n2)c(OC)cc1N(C)CCN(C)C	160	8.7 µM	0.038 µM	6.08 µM	0.0027 µM	8.3	0.0224 µM	0.0035 µM	0.00269 µM
C=CC(=O)Nc1cc(Nc2ncc3ncn(-c4ccc(C(C)C)cc4)c3n2)c(OC)cc1N(C)CCN(C)C	196	15.3 µM	0.074 µM	14.5 µM	0.0042 µM	6	0.025 µM	–	–
C=CC(=O)Nc1cc(Nc2ncc3ncn(-c4ccc(F)cc4)c3n2)c(OC)cc1N(C)CCN(C)C	7	12 µM	0.061 µM	0.42 µM	0.0032 µM	5.6	0.0182 µM	0.0058 µM	–
